Screening data as filed in PubChem BioAssay.
Compounds with a hit are over-represented: about 3.7% of the library has one in this group of screens.
KCNQ1 act: potentiates or activates the human KCNQ1 potassium channel | CHO-K1 KCNQ1, thallium flux FluxOR fluorescence; stronger effect = higher value | P51787 | B-score at 10 µM | AID 2648 | 310,000 compounds, 0.35% hits;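 active = fluorescence ratio B-score, a plate-corrected score, at least three library SD, with initial intensity B-score within 5 SD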
Target sequence (P51787 whole entry, looked up): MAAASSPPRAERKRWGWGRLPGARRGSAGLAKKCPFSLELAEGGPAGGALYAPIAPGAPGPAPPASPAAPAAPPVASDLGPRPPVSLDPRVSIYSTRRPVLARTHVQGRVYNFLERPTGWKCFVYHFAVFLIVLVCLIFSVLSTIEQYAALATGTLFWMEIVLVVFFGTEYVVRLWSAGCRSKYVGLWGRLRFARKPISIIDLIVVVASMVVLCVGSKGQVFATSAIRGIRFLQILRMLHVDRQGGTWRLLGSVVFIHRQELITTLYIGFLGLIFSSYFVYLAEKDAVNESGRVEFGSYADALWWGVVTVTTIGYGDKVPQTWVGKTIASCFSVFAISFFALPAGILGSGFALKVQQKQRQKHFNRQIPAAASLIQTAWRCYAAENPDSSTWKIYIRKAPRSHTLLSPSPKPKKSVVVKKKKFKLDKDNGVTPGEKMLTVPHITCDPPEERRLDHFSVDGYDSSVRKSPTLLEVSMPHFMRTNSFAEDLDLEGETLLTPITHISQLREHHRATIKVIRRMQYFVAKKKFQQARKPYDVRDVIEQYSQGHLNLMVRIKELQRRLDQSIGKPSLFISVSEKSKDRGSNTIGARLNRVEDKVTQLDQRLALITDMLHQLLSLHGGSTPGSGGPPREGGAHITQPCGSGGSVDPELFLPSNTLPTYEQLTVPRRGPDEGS
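Schedule – 37 °C overnight plating, 90-min dark dye load, 20-min compound pretreatment · System – stable KCNQ1 CHO-K1 line · Probe or stimulus – thallium- and potassium-containing depolarizing buffer · Measured by – kinetic FluxOR fluorescence, 10 s baseline plus 110 s post-stimulus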
KCNQ1 block: human KCNQ1 channel inhibition; P51787; CHO-K1 KCNQ1, FluxOR thallium flux fluorescence; stronger effect = higher value; B-score at 10 µM; 310,000 compounds, 1.3% hits; AID 2642;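 active = compounds whose thallium flux B-score, printed positive for inhibition, exceeds three library SD while starting fluorescence stays within three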;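 note: channel opened by potassium depolarization with thallium stimulus after 20 min compound exposure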
KCNK3 block: human KCNK3 channel inhibition, primary screen; O14649; CHO-KCNK3 thallium flux, FluxOR fluorescence; stronger effect = lower value; B-score at 10 µM; 340,000 compounds, 0.84% hits; AID 602410;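 active = B-score under library mean minus 4 SD, starting fluorescence ratio at most library mean plus 5 SD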;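 note: more negative B-score means stronger inhibition of thallium flux through KCNK3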
Kir21 block: Kir2.1 (mouse) channel inhibition; 310,000 compounds, 0.85% hits; HEK293-Kir2.1, FluxOR thallium flux fluorescence; stronger effect = lower value; P35561; B-score at 10 µM; AID 1672;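 active = fluorescence ratio B-score at or below minus 3 SD of library scores, with starting-brightness B-score within 2 SD, cut at about -4.2 in these data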;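 note: channel flux triggered by added potassium and thallium sulfate stimulus; B-score of peak minus minimum fluorescence over baseline after thallium stimulus; more negative B-score means stronger Kir2.1 block with less thallium influx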
hERG protect: hERG (human) protection from proarrhythmic block; AID 1511; activation (rescue from dofetilide block), less the hit threshold, % at 10 µM; 310,000 compounds, 0.51% hits; CHO-hERG, FluxOR thallium flux, dofetilide IC70 present;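 active = activation above the mean of controls blocked by dofetilide plus 5 SD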;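 note: thallium influx through hERG after potassium depolarization seen as dye fluorescence rise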
KCNK9 inh: blocks the human KCNK9 two-pore domain potassium channel; HEK293 KCNK9, FluxOR thallium flux fluorescence; stronger effect = lower value; B-score at 10 µM; 310,000 compounds, 1.2% hits; AID 488922;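 active = ratio B-score over 3 SD below the library mean, with starting fluorescence within 5 SD of its mean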;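 note: negative B-score means less thallium flux so channel inhibition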
* = called active by the depositor; i = inactive; / = no result shown.

SMILES | KCNQ1 act | KCNQ1 block | KCNK3 block | Kir21 block | hERG protect | KCNK9 inh
CCCn1nc(NC(=O)c2cccs2)c2cc3cc(C)ccc3nc21 | i | i | i | 0.46 | -19 | -7.1*
COc1ccccc1-n1c(SCC(=O)c2ccc(O)cc2O)nc2cc([N+](=O)[O-])ccc21 | i | 6* | i | -0.37 | -19 | i
O=C(O)c1ccc(Oc2ccc([N+](=O)[O-])cc2)c([N+](=O)[O-])c1 | / | / | i | / | / | /
CCn1c(C)[n+](Cc2ccccc2)c2ccc(Cl)cc21 | i | i | i | 0 | -12 | i
CN(C)S(=O)(=O)c1cccc(NC(=S)N/N=C/c2ccc(O)c(O)c2O)c1 | i | i | i | -5.4* | -17 | i
O=C(c1ccco1)N1CCN(C(=O)c2ccccc2OCc2ccc(Cl)cc2)CC1 | i | i | i | 0.02 | -15 | i
O=C(Nc1nc2c(F)cccc2s1)c1ccco1 | i | i | i | -0.93 | -7 | i
CC(Oc1ccc(Br)cc1)C(=O)Nc1ccc(S(=O)(=O)N(C)C2CCN(C)CC2)cc1 (stereo not given) | 10* | i | i | -1 | -16 | i
S=C(Nc1cccc(Br)c1)c1ccccc1 | i | i | i | 1.2 | -16 | i
COc1ccc(Sc2nnc(-c3ccccc3)cc2C#N)cc1 | i | i | i | 0 | -4 | i
Nc1ccc(Cn2ccc3c4c(N)nc(N)nc4ccc32)cc1 | / | / | i | / | / | /
Cc1cccc(NC(=O)c2ccc(Cl)c(S(=O)(=O)N3CCc4ccccc43)c2)n1 | / | / | -11* | / | / | /
COCCCNC(=O)Cn1cnc(C(=O)Nc2ccc(C)c(C)c2)n1 | / | / | i | / | / | /
CCN(CC(=O)Nc1c(F)cccc1F)C(=O)C1CC(=O)N(CCc2ccccc2)C1 (stereo not given) | i | i | i | 0.24 | -10 | i
CCOC(=O)C1=C(C)OC(N)=C(C#N)C1c1cc(Cl)c(OCC(N)=O)c(OC)c1 (stereo not given) | i | i | i | -1.3 | -7 | i
COc1cccc(NC(=O)c2cc3cccc(OC)c3o/c2=N\O)c1 | i | 7* | / | -1.6 | -9 | i
N#CC1(Nc2ccc3ccccc3c2)CCCC1 | / | / | i | / | / | /
O=C(NC(=S)Nc1nc2c(s1)CCCC2)c1ccc(C(=O)c2ccccc2)cc1 | 9* | i | i | 1.9 | 14* | i
O=c1oc(C2(O)CCCCC2)cc2ccc(/C=C/c3ccc(F)cc3)cc12 | / | / | i | / | / | /
CN1CCC(NCCC(c2ccc(F)cc2)c2ccc(Cl)cc2)CC1 (stereo not given) | i | i | i | -6.7* | -9 | i
CCNc1nc(NC(C)C)nc(N(C#N)Cc2ccccc2)n1 | i | i | i | -0.62 | -2 | -7.3*
COc1ccccc1OCCNc1cc(N2CCCCC2)ccc1[N+](=O)[O-] | i | 6* | i | 2.3 | -7 | -6.8*
CCOC(=O)CC(=O)CSc1ncnc2c1nnn2-c1ccccc1 | i | i | i | -0.3 | -4 | i
COCCNC(=O)c1onc(CSc2cc(C)cc(C)c2)c1C(=O)O | i | i | i | -0.81 | -7 | i
Cc1ccc(S(=O)(=O)N2CCCN(C(=O)c3ccc(-n4nccc4C)cc3)CC2)cc1 | / | / | i | / | / | /
SMILES | KCNQ1 act | KCNQ1 block | KCNK3 block | Kir21 block | hERG protect | KCNK9 inh
COc1ccc(C(=O)Nc2cc(C)nn2-c2ccc(F)cc2)cc1 | i | i | i | 0.95 | -8 | i
COc1cc(/C=N/Nc2nc(N3CCCC3)nc(N3CCCC3)n2)ccc1OCc1ccccc1F | i | i | i | -1 | 11* | i
Cc1cccc(Nc2c3c(nc4ccccc24)CCC3)c1 | i | i | i | -6* | -18 | i
CCOC(=O)C(C#N)C(Cc1ccccc1)c1ccco1 (stereo not given) | i | i | i | -4.7* | -4 | i
CCCCCCCCCS(=O)(=O)N/N=C/c1cccc([N+](=O)[O-])c1 | i | 8* | i | 0.88 | -10 | i
Cc1cccn2c(/C=N/OCc3ccc(F)cc3)c(-c3ccc(Cl)cc3)nc12 | i | i | i | -0.57 | -11 | -7.8*
